The values that follow come from ChEMBL document CHEMBL2016495, “Design and synthesis of potent, isoxazole-containing renin inhibitors” (Bioorg Med Chem Lett, 2012).

One data set concerns the target Cytochrome P450 3A4 (Homo sapiens, UniProt P08684). As to the kind of experiment: Reversible inhibition of CYP3A4-mediated conversion of testosterone to 6-beta-hydroxy-testosterone after 30 mins. Type of data set: ADME.
Data set [1] concerns the target Voltage-gated inwardly rectifying potassium channel KCNH2 (Homo sapiens, UniProt Q12809). The experiment in a line: Binding affinity to human Erg.
In another data set the target is CYP3A4 (Homo sapiens, UniProt P08684). As to the kind of experiment: Inhibition of CYP3A4 assessed as time dependent inhibition of conversion of testosterone to 6-beta-hydroxy-testosterone at 10 uM. Type of data set: ADME. As to conditions: probe testosterone.
Data set [2] has as its target T1, Renin (Homo sapiens, UniProt P00797).
T1 sequence (P00797 whole entry): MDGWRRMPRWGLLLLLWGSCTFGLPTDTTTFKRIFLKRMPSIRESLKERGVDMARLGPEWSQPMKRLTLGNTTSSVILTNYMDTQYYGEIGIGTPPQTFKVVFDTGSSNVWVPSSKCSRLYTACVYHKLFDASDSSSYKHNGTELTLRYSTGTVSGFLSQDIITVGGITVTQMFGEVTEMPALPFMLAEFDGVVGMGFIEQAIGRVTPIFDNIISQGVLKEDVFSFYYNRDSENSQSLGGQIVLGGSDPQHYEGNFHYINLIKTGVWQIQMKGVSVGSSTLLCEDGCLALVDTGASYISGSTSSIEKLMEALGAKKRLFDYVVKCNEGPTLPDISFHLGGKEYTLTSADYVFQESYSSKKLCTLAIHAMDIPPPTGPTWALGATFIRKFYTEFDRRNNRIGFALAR
The experiment in a line: Inhibition of human recombinant renin using QXL520-Lys-His-Pro-Phe-His-Leu-Val-Ile-His-Lys-(5-FAM) as substrate pretreated for 10 mins measured after 1 hr by fluorescence analysis in presence of human plasma.

Data set [3] concerns the target T1, Renin. As to the kind of experiment: Inhibition of human recombinant renin using DNP-Lys-His-Pro-Phe-His-Leu-Val-Ile-His-D,L-Amp as substrate after 3 hrs by fluorescence analysis. A digest of the protocol:
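Recombinant human renin at 100 pM, with or without inhibitor, and 6 µM Q-FRET substrate in 50 mM MOPS, 100 mM NaCl, pH 7.4, 0.002% Tween. Incubated at 37 °C for 3 h. Fluorescence (ex 328 / em 388 nm) was read at 0 and 3 h.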

Data set [4] in a line: Oral bioavailability in Sprague-Dawley rat at 3 mg/kg. The format is ADME, organism-based. The conditions noted are these: in vivo. A digest of the protocol: (§1)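 Rats dosed orally at 3 mpk as a solution in 0.5% methyl cellulose.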
The nature of data set [5]: Clearance in Sprague-Dawley rat at 3 mg/kg, po and 0.5 mg/kg, iv. Type of data set: ADME, organism-based. The conditions noted are these: in vivo.
A short description of data set [6]: Half life in Sprague-Dawley rat at 3 mg/kg, po and 0.5 mg/kg, iv. The format is ADME, organism-based. The conditions noted are these: in vivo. A digest of the protocol: as §1
Data set [7] in a line: Volume of distribution at steady state in Sprague-Dawley rat at 3 mg/kg, po and 0.5 mg/kg, iv. Type of data set: ADME, organism-based. As to conditions: in vivo, read-out: Vdss.
The test system of data set [8] is Rattus norvegicus. As to the kind of experiment: Antihypertensive activity in double transgenic rat assessed as decrease in blood pressure at 3 mg/kg, po. Type of data set: functional.
Data set [9] can be described thus: AUC in Sprague-Dawley rat at 3 mg/kg, po. Type of data set: ADME, organism-based. Details: dose 3 mg/kg, route oral. The conditions noted are these: plasma. Put shortly:
as §1

Data set [10] deals with Rattus norvegicus. As to the kind of experiment: Antihypertensive activity in double transgenic rat assessed as duration of decrease in blood pressure at 3 mg/kg, po. The format is functional.

Chain of CYP3A4 (P08684 whole entry): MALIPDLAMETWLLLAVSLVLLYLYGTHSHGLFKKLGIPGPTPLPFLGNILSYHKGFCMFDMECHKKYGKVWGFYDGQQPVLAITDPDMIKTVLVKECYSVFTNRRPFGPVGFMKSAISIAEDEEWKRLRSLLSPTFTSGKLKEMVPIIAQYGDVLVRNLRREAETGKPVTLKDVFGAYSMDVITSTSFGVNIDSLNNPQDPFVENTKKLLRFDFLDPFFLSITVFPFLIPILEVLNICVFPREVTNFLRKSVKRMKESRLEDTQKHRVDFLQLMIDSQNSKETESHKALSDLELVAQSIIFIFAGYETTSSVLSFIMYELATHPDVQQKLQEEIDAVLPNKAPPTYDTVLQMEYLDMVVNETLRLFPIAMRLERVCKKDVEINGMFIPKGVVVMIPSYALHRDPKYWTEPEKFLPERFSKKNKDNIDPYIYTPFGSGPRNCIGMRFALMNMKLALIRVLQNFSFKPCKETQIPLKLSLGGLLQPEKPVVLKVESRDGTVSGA
Chain of Cytochrome P450 3A4 (P08684 whole entry): as above
Chain of Voltage-gated inwardly rectifying potassium channel KCNH2 (Q12809 whole entry): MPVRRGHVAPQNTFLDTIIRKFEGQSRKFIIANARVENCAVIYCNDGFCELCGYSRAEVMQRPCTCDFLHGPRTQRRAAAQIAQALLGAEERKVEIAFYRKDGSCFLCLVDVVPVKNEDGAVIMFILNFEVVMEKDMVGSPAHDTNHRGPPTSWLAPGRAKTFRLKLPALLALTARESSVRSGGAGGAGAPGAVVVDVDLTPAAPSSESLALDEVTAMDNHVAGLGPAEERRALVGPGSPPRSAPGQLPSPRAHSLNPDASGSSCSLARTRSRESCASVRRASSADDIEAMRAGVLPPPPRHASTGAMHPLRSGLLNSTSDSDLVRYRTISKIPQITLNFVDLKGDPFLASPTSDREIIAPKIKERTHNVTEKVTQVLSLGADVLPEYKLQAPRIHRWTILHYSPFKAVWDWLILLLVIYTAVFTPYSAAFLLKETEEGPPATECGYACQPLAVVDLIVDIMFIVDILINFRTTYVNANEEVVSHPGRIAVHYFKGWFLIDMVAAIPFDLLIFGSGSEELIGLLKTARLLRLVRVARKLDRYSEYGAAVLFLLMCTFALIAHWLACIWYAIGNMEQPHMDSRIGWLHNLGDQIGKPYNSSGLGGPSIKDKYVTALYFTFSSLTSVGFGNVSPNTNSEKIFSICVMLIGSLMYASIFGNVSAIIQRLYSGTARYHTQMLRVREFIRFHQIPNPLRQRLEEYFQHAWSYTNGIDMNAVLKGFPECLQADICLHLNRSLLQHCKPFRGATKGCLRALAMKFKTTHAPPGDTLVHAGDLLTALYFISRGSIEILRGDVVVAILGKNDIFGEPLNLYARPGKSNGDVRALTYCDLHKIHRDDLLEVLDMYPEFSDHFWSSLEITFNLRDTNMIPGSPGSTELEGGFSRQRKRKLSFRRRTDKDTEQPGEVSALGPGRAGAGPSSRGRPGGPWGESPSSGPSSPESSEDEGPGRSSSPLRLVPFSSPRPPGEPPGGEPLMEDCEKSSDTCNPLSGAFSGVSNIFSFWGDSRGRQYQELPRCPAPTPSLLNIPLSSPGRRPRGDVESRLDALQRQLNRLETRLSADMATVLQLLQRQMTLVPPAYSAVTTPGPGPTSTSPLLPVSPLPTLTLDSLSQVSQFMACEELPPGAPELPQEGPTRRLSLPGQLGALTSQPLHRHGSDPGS

Take `CC(=O)NCCc1ccccc1-c1ccc([C@H]2CNCC[C@@H]2c2ccc(F)c(F)c2)c(Cl)c1`: the 50% inhibitory concentration (IC50) (usually the concentration that gives 50% inhibition) on Cytochrome P450 3A4 is 20 µM.
As for `O[C@]1(c2ccc(F)c(F)c2)CCNC[C@@H]1c1cc(-c2ccc(F)cc2Br)no1`, the affinity in data set [1], expressed as Ki, was 1.7 µM. Further, the midpoint of inhibition against Cytochrome P450 3A4, the IC50, lay at 3 µM. The inhibition (commonly the change of the read-out against control, counted positive when it falls) at 10 µM on CYP3A4 worked out at 22%.
On the same counts, the results for `O[C@]1(c2ccc(F)c(F)c2)CCNC[C@@H]1c1cc(-c2c(Cl)cccc2Cl)no1` are 2.8 µM, 8 µM and 59%.
Consider `O[C@]1(c2ccc(F)c(F)c2)CCNC[C@@H]1c1cc(-c2ccc(F)cc2Cl)no1`, for which the values for the IC50 against Cytochrome P450 3A4 and on Renin [2] were 7 µM and more than 9.5 µM, respectively. At CYP3A4, the inhibition at 10 µM amounted to 36%.
For `O[C@]1(c2ccc(F)c(F)c2)CCNC[C@@H]1c1onc(-c2ccccc2Cl)c1Br`, the IC50 amounted to 1.14 nM at Renin [3] and 18 µM against Cytochrome P450 3A4. In addition, the inhibition at 10 µM on CYP3A4 came out at 76%.
The compound `O[C@]1(c2ccc(F)c(F)c2)CCNC[C@@H]1c1onc(-c2cccc(Cl)c2Cl)c1Br` showed an IC50 at Cytochrome P450 3A4 of 19 µM. Moreover, the inhibition at 10 µM on CYP3A4 was 60%.
As to `Cc1cccc(-c2noc([C@H]3CNCC[C@]3(O)c3ccc(F)c(F)c3)c2Br)c1C`, the affinity in data set [1] corresponds to a Ki of 6 µM. The compound further displayed an IC50 at Cytochrome P450 3A4 of 20 µM. In addition, the inhibition at 10 µM on CYP3A4 was 77%.
On the same counts, the results for `O[C@]1(c2ccc(F)c(F)c2)CCNC[C@@H]1c1onc(-c2c(Cl)cccc2Cl)c1Br` are 3.9 µM, 15 µM and 82%.
As to `O[C@]1(c2ccc(F)c(F)c2)CCNC[C@@H]1c1onc(-c2cccc3ccccc23)c1Br`, the IC50 on Renin [3] is 0.06 nM; at Cytochrome P450 3A4, more than 50 µM. Besides, the inhibition constant (Ki) (usually the dissociation constant of the complex between target and ligand, obtained from inhibition or displacement) in data set [1] came out at 4.2 µM. In addition, the inhibition at 10 µM at CYP3A4 is 67%.
Take `CC(=O)NCCc1ccccc1-c1noc([C@H]2CNCC[C@]2(O)c2ccc(F)c(F)c2)c1Br`: at Cytochrome P450 3A4, the IC50 worked out at 45 µM. Moreover, the inhibition at 10 µM at CYP3A4 was 74%.
Regarding `CC(=O)NCCc1ccccc1-c1onc([C@H]2CNCC[C@]2(O)c2ccc(F)c(F)c2)c1Br`, the IC50 on Renin [3] is 0.27 nM; against Cytochrome P450 3A4, 33 µM. Moreover, the inhibition at 10 µM on CYP3A4 amounted to 68%. Further, the bioavailability (in general, dose-corrected exposure relative to a reference, in per cent) in [4] is 16%. The same compound showed a clearance in data set [5] of 108 mL/min/kg. The half-life – broadly, how long it takes for the measured level to halve – in data set [6] was 5.7 h. Besides, the Vd in data set [7] is 36 L/kg. Moreover, the Activity in the data set with Rattus norvegicus [8] is given as 44 mmHg. The exposure (AUC) (in general, concentration integrated over time) in [9] turned out to be 0.14 µM·h. Moreover, in the data set on Rattus norvegicus [10], the Time came to 18 h.
Regarding `O[C@]1(c2ccc(F)c(F)c2)CCNC[C@@H]1c1cc(-c2c(Cl)cccc2Cl)on1`, in [1], the Ki is 9.8 µM. The values for the IC50 at Cytochrome P450 3A4 and on Renin [2] were 17 µM and more than 9.5 µM, respectively. The inhibition at 10 µM on CYP3A4 came out at 60%.
`CC(=O)NCCc1cc(F)ccc1-c1onc([C@H]2CNCC[C@]2(O)c2ccc(F)c(F)c2)c1Br`: the figures for the 50% inhibitory concentration (IC50) on Cytochrome P450 3A4 and on Renin [2] were 45 µM and 0.0007 µM, respectively. In addition, the inhibition at 10 µM on CYP3A4 was found to be 78%.
As for `CC(=O)NCCc1ccccc1-c1cc([C@H]2CNCC[C@]2(O)c2ccc(F)c(F)c2)no1`, the values for the concentration for half-maximal inhibition (IC50) at Renin [3], against Cytochrome P450 3A4 and at Renin [2] were 166 nM, 32 µM and 0.331 µM, respectively. In addition, the inhibition at 10 µM on CYP3A4 is 21%.
Take `CC(=O)NCCc1ccccc1-c1onc([C@H]2CNCC[C@]2(O)c2ccc(F)c(F)c2)c1Cl`: the IC50 on Renin [3] is 0.73 nM; against Cytochrome P450 3A4, more than 50 µM. Further, the inhibition at 10 µM at CYP3A4 was 74%.
In turn, `CC(=O)NCCc1ccccc1-c1onc([C@H]2CNCC[C@]2(O)c2ccc(F)c(F)c2)c1C(C)=O` yielded an IC50 against Cytochrome P450 3A4 of 8 µM. Besides, the inhibition at 10 µM at CYP3A4 was determined as 32%.
For `CC(=O)NCCc1ccccc1-c1onc([C@H]2CNCC[C@]2(O)c2ccc(F)c(F)c2)c1C(C)O` (stereo partly drawn), on Cytochrome P450 3A4, the IC50 is more than 50 µM. Moreover, the inhibition at 10 µM on CYP3A4 is 48%.
Take `CC(=O)NCCc1ccccc1-c1onc([C@H]2CNCC[C@@H]2c2ccc(F)c(F)c2)c1Br`: in [1], affinity was put at a Ki of 19.5 µM. This compound also yielded an IC50 at Cytochrome P450 3A4 of 13 µM. Further, the inhibition at 10 µM on CYP3A4 was 75%.
As for `CO[C@]1(c2ccc(F)c(F)c2)CCNC[C@@H]1c1noc(-c2ccccc2CCNC(C)=O)c1Br`, the figures for the IC50 at Renin [3] and on Cytochrome P450 3A4 were 0.17 nM and 28 µM, respectively. Further, the inhibition at 10 µM at CYP3A4 turned out to be 60%.
For the compound `CC(=O)NCCc1ccccc1-c1onc([C@H]2CNCC[C@]2(C(N)=O)c2ccc(F)c(F)c2)c1Br`, the IC50 on Renin [3] is 0.22 nM; on Renin [2], 0.0006 µM. In [1], this compound showed a Ki of 30 µM.
`CC(=O)NCCc1ccccc1-c1onc([C@H]2CNCC[C@]2(OCC(O)CO)c2ccc(F)c(F)c2)c1Br` (stereo partly drawn) returned a Ki in [1] of more than 60 µM. In addition, the IC50 against Cytochrome P450 3A4 is more than 50 µM. For the same compound, at CYP3A4, the inhibition at 10 µM was determined as 18%. Moreover, the bioavailability in data set [4] was 0%. For the same compound, the clearance in [5] amounted to 70 mL/min/kg. In addition, the half-life in [6] is 1.9 h. Also, the Vd in data set [7] was 12 L/kg.
In the case of `COC[C@H](C)COCc1ccc([C@@]2(O)CCNC[C@@H]2c2noc(-c3ccccc3CCNC(C)=O)c2Br)cc1`, the figures for the IC50 at Renin [3], against Cytochrome P450 3A4 and on Renin [2] were 0.26 nM, 29 µM and 0.00067 µM, respectively. Besides, in [1], affinity was put at a Ki of 31.2 µM. Moreover, the inhibition at 10 µM at CYP3A4 amounted to 10%. The same compound came in with a bioavailability in data set [4] of 18%. For the same compound, the clearance in data set [5] was 124 mL/min/kg. Further, the half-life in [6] was 1.4 h. Also, the Vd in data set [7] was determined as 12 L/kg. Moreover, the Activity with Rattus norvegicus [8] was 27 mmHg. In [9], this compound yielded an AUC of 0.13 µM·h. In addition, the Time in the data set with Rattus norvegicus [10] came to 8 h.
